This is a sample that favours compounds with a hit; in the whole collection about 1.9% have one here.
VIM-2 inhibitor: blocks Pseudomonas aeruginosa VIM-2 metallo-beta-lactamase; purified VIM-2, nitrocefin hydrolysis, epi-absorbance fluorescence; inhibition, % at 5.6 µM; actives 0.89% (n = 290,000); AID 1527;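 active = inhibition above the mean of all tested compounds plus 3 SD, cutoff set per screening run, cut at about 7.5% in these data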;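 note: red hydrolysis product quenches plate fluorescence so inhibitors raise well fluorescence; 0% = enzyme with DMSO and 100% = DMSO without enzyme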
CTSL1 counter: blocks F. hepatica cathepsin L1 in PFM18AAP counter-screen | recombinant F. hepatica cathepsin L1, Z-Leu-Arg-MCA fluorescence | inhibition, % at 5.96 µM | actives 0.49% (n = 300,000) | AID 1906;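 active = inhibition above the mean of all tested compounds plus 3 SD, set per screening campaign, cut at about 17% in these data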;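 note: 0% = plate median of test compound wells and 100% = 1 µM Z-Phe-Ala-diazomethylketone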
pCIP destab: compounds decreasing mouse p/CIP protein stability | Q05BA5 | F442A p/CIP-EGFP cells, EGFP fluorescence, 16 h | decrease of EGFP signal, % at 10 µM | actives 0.01% (n = 290,000);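 active = EGFP signal decrease of at least 30% at 10 µM or well 3 SD below plate mean, unless failing retest; inactive = the rest, including hits failing retest or dose response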
IMP-1 inh: inhibitors of Pseudomonas aeruginosa IMP-1 metallo-beta-lactamase; purified IMP-1, nitrocefin hydrolysis, epi-absorbance fluorescence; inhibition, % at 5.6 µM; actives 0.45% (n = 290,000); AID 1556;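 active = inhibition above the mean plus 3 SD of all compounds in the same screening run, cut at about 4.5% in these data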;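 note: 0% = IMP-1 with DMSO and 100% = DMSO wells lacking enzyme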
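System: purified recombinant IMP-1 beta-lactamase. Medium: Zinc- and detergent-supplemented HEPES buffer, pH 7.1. Compound: one 5.6 µM dose […]. Schedule: 15 min preincubation plus 25 min reaction at 25 °C. Technique: Epi-absorbance fluorescence, 480 nm excitation, 530 nm emission.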
SUMO HTRF inh: SUMOylation inhibition | P63279 | HTRF SUMOylation assay, SAE1/SAE2 + UBC9, in vitro | inhibition, % at 35 µM | actives 0.36% (n = 290,000) | AID 2006; in the data active = inhibition above about 50%, passing the limit was not always enough
Target sequence (P63279 whole entry, looked up): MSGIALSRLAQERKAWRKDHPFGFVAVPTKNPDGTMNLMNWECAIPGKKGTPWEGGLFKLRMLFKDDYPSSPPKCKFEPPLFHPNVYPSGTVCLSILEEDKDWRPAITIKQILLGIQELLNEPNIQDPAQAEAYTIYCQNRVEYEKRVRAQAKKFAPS
T cell modulator: modulates CD8 T cell binding to vesicles. response (vesicle binding), % at 7 µM. 2C CD8+ T cell-vesicle binding, flow cytometry; stronger effect = lower value. actives 0.068% (n = 330,000);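 active = response, share of CD8 T cells binding vesicles, and their 90th percentile fluorescence all below set limits, cut at about 80% in these data, passing the limit was not always enough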;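 note: values below 100% mean blocked vesicle binding to the CD8+ T cells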
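Assay system: 2C TCR transgenic mouse naive CD8+ T cells, MACS-purified | Read-out: CD8+ gate FL2 mean fluorescence as % of same-row positive control | Signal: High-throughput flow cytometry with anti-B7-1 and anti-CD8 staining | Timing: Binding step 1.5 h, 37 °C, antibody labelling 20 min, ice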
An asterisk follows results filed as active.

Screening CC(C)C[C@H]1C(=O)N2CCCC2[C@]2(O)O[C@](NC(=O)[C@@H]3C=C4c5cccc6[nH]cc(c56)CC4N(C)C3)(C(C)C)C(=O)N12 (stereo partly drawn) returned VIM-2 inhibitor 1, CTSL1 counter 31*, pCIP destab -13, IMP-1 inh 0, SUMO HTRF inh 31 and T cell modulator 407.
Screening CC(C)CC(C)N (stereo not drawn) returned T cell modulator 960.
`CC(C)[C@H]1C(=O)N2CCC[C@H]2[C@]2(O)O[C@](NC(=O)[C@@H]3C=C4c5cccc6[nH]cc(c56)C[C@H]4N(C)C3)(C(C)C)C(=O)N12` gave VIM-2 inhibitor 1, CTSL1 counter 36*, pCIP destab -19, IMP-1 inh 0, SUMO HTRF inh 64 and T cell modulator 598.
For CNCC[C@@H](Oc1ccc(C(F)(F)F)cc1)c1ccccc1 the results were CTSL1 counter -2 and T cell modulator 692.
Screening CCCOP(=O)(OCCC)C(NC(=O)c1cc(OC)c(OC)c(OC)c1)c1ccccc1 (stereo not drawn) returned VIM-2 inhibitor -1, CTSL1 counter 17*, pCIP destab 6, IMP-1 inh -4, SUMO HTRF inh 4 and T cell modulator 570.
`C=CCN1C(=O)/C(=C/c2cccs2)C(=O)NC1=S` gave VIM-2 inhibitor -1, CTSL1 counter 1, pCIP destab -11, IMP-1 inh -3, SUMO HTRF inh -3 and T cell modulator 495.
Screening CCN(CC)C(=O)c1ccc(NC(=O)c2cn(-c3ccccc3)nc2-c2ccc(OC)cc2)cc1 returned VIM-2 inhibitor -3, CTSL1 counter 3, pCIP destab 2, IMP-1 inh -4, SUMO HTRF inh -16 and T cell modulator 270.
`COC(=O)C1=C(c2ccc(-c3ccccc3)c(F)c2)C[C@@H]2CC[C@H]1N2C(=O)NCCc1ccccc1` gave T cell modulator 318.
COC(=O)C1=C(c2ccc(F)cc2OCc2ccccc2)C[C@@H]2CC[C@H]1N2C(=O)NCc1cccc(C(F)(F)F)c1 was read as T cell modulator 164.
`COC(=O)C1=C(c2cccc(Cl)c2)C[C@@H]2CC[C@H]1N2C(=O)NCC1CC1` gave T cell modulator 724.
O=C1NC(=S)N(Cc2ccco2)C(=O)/C1=C\c1cccs1 was read as VIM-2 inhibitor 2, pCIP destab -2, IMP-1 inh 5.1* and SUMO HTRF inh 94*.
`Cc1cc(C=C2C(=O)N(C)C(=S)N(C)C2=O)c(C)n1-c1ccncc1` gave VIM-2 inhibitor -3, CTSL1 counter 1, pCIP destab -4, IMP-1 inh 18*, SUMO HTRF inh 6 and T cell modulator 380.
For Cc1ccsc1C(=O)C1CCCN(Cc2ccc(-n3cccn3)cc2)C1 (stereo not drawn) the results were VIM-2 inhibitor -6, CTSL1 counter 0, pCIP destab -2, IMP-1 inh -2, SUMO HTRF inh 65* and T cell modulator 175.
Screening NC(=S)c1cn(C2OC(CO)C(O)C2O)c2ncnc(N)c12 (stereo not drawn) returned VIM-2 inhibitor 0, CTSL1 counter 4, pCIP destab -18, IMP-1 inh 12*, SUMO HTRF inh 13 and T cell modulator 132.
CCc1c(-c2ccccc2)nc2ccccc2c1C(=O)N1CCC2(CC1)OCCO2 was read as VIM-2 inhibitor 1, CTSL1 counter 3, pCIP destab 2, IMP-1 inh 0 and T cell modulator 140.
`CCCCCCC[n+]1ccc(-c2cc[n+](CCCCCCC)cc2)cc1` gave VIM-2 inhibitor -1, CTSL1 counter -1, pCIP destab 1, IMP-1 inh 5.0*, SUMO HTRF inh 2 and T cell modulator 192.

Screening data deposited in PubChem BioAssay by several laboratories.
